According to ChEMBL document CHEMBL5346886 (Eur J Med Chem, 2023):
Converted amounts (≈) assume the structure as drawn. The source made the active and inactive calls. No cut-off for these calls is given here.

Key:
Murine hepatitis virus [1] = assay: Antiviral activity against murine hepatitis virus-A59 infected in BALB/c mouse assessed as reduction in IL-1beta production in lungs at 200 mg/kg, po administered once daily one hour post infection and measured after 3 days by ELISA analysis; format: functional, organism-based; conditions: time 3.0 day
Summary of the method: (§1)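 MHV-A59 was inoculated intranasally into male BALB/c mice (30 μL, TCID50 = 10−7.125/100 μL), with oral dosing once daily from 1 hpi for four days. At 3 dpi, 0.1 g lung or liver from 4 mice per group was homogenized in 0.9 mL water at 4 °C and centrifuged. Supernatant IFN-β was read by ELISA; TNF-α, IFN-γ, IL-1β, IL-6 and CXCL10 by multi-analyte kit, with OD 450 nm against standards.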

[2] = Drug distribution in BALB/c mouse kidney assessed as hydrolyzed GS-441524 metabolite at 200 mg/kg, po administered as single dose and measured after 1 hrs by LC-MS/MS analysis; format: ADME, organism-based; conditions: in vivo
Murine hepatitis virus [3] = assay: Antiviral activity against murine hepatitis virus-A59 infected in BALB/c mouse assessed as survival rate at 10 mg/kg, po administered once daily one hour post infection and measured after 23 days relative to control; format: functional; conditions: Murine coronavirus, A59, 552 h, time 23 day
Summary of the method: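 Male SPF BALB/c mice (3–4 weeks) were anaesthetised with isoflurane and given 30 μL MHV-A59 intranasally (TCID50 = 10−7.125/100 μL) in PBS. Oral dosing once daily in 15% Cremophor EL/82.5% PBS/2.5% DMSO began at 1 hpi and ran for four days, at 10, 50 or 200 mg/kg. There were 12 mice per group, with 4 culled at 3 dpi. Body weight, clinical signs and death were recorded daily to 23 days.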

[4] = Drug distribution in BALB/c mouse lung assessed as hydrolyzed GS-441524 metabolite at 200 mg/kg, po administered as single dose and measured after 1 hrs by LC-MS/MS analysis; format: ADME, organism-based; conditions: in vivo
[5] = Drug distribution in BALB/c mouse lung assessed as hydrolyzed ibuprofen metabolite at 200 mg/kg, po administered as single dose and measured after 1 hrs by LC-MS/MS analysis; format: ADME, organism-based; conditions: in vivo
Murine hepatitis virus [6] = assay: Antiviral activity against murine hepatitis virus-A59 infected in BALB/c mouse assessed as reduction in IL-6 production in lungs at 200 mg/kg, po administered once daily one hour post infection and measured after 3 days by ELISA analysis; format: functional, organism-based; conditions: time 3.0 day; summary of the method: as §1
Murine hepatitis virus [7] = assay: Antiviral activity against murine hepatitis virus-A59 infected in BALB/c mouse assessed as remission of fulminant hepatitis in liver at 200 mg/kg, po administered once daily one hour post infection and measured after 3 days by H&E staining based analysis; format: functional, organism-based; conditions: time 3.0 day
Summary of the method: (§2)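 In male BALB/c mice (3–4 weeks), MHV-A59 was given intranasally (30 μL, TCID50 = 10−7.125/100 μL). Oral dosing once daily in a Cremophor EL/PBS/DMSO vehicle began at 1 hpi and lasted four days. At 3 dpi, lungs and livers from 4 mice per group were fixed in zinc formalin and paraffin-embedded. Sections of about 4 μm were stained with H&E and examined at 200× and 400×.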

Murine hepatitis virus [8] = assay: Antiviral activity against murine hepatitis virus-A59 infected in BALB/c mouse assessed as reduction in CXCL10 production in lungs at 200 mg/kg, po administered once daily one hour post infection and measured after 3 days by ELISA analysis; format: functional, organism-based; conditions: time 3.0 day; summary of the method: as §1
[9] = Drug distribution in BALB/c mouse plasma assessed as hydrolyzed GS-441524 metabolite at 200 mg/kg, po administered as single dose and measured after 1 hrs by LC-MS/MS analysis; format: ADME, organism-based; conditions: in vivo
Murine hepatitis virus [10] = assay: Antiviral activity against murine hepatitis virus-A59 infected in BALB/c mouse assessed as reduction in IL-6 production in liver at 10 to 100 mg/kg, po administered once daily one hour post infection and measured after 3 days by ELISA analysis; format: functional, organism-based; conditions: dose 10-100 mg/kg, time 3.0 day; summary of the method: as §1
Murine hepatitis virus [11] = assay: Antiviral activity against murine hepatitis virus-A59 infected in BALB/c mouse assessed as alleviation of necrotic debris in lungs at 200 mg/kg, po administered once daily one hour post infection and measured after 3 days by H&E staining based analysis; format: functional, organism-based; conditions: time 3.0 day; summary of the method: as §2
Murine hepatitis virus [12] = assay: Antiviral activity against murine hepatitis virus-A59 infected in BALB/c mouse assessed as reduction in TNF-alpha production in lungs at 200 mg/kg, po administered once daily one hour post infection and measured after 3 days by ELISA analysis; format: functional, organism-based; conditions: time 3.0 day; summary of the method: as §1
Murine hepatitis virus [13] = assay: Antiviral activity against murine hepatitis virus-A59 infected in BALB/c mouse assessed as inhibition of viral titer in lungs at 200 mg/kg, po administered once daily one hour post infection and measured after 3 days by qRT-PCR analysis; format: functional, organism-based; conditions: time 3.0 day
Summary of the method: (§3)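 SPF male BALB/c mice aged 3–4 weeks were put under isoflurane and inoculated intranasally with 30 μL MHV-A59 (TCID50 = 10−7.125/100 μL) in PBS. Oral dosing once daily in 15% Cremophor EL/82.5% PBS/2.5% DMSO started at 1 hpi and ran for four days; groups had 12 mice. At 3 dpi, 4 mice per group were killed and lung and liver M-gene copies measured by qRT-PCR.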

[14] = Drug metabolism in Sprague-Dawley rat assessed as hydrolysis-mediated ibuprofen metabolite formation at 25 mg/kg, po administered as single dose and measured after 24 hrs by LC-MS/MS analysis; format: ADME, organism-based; conditions: in vivo
Summary of the method: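 Male SD rats (n = 3), fasted 12 h, dosed intragastrically; jugular vein blood into EDTA-K2 tubes at 0.25, 0.5, 1, 2, 3, 4, 6, 8 and 24 h; plasma protein-precipitated with acetonitrile, filtered, analytes measured by LC/MS/MS; noncompartmental PK analysis; mean ± SD.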

Murine hepatitis virus [15] = assay: Antiviral activity against murine hepatitis virus-A59 infected in BALB/c mouse assessed as reduction in TNF-alpha production in liver at 10 to 100 mg/kg, po administered once daily one hour post infection and measured after 3 days by ELISA analysis; format: functional, organism-based; conditions: dose 10-100 mg/kg, time 3.0 day; summary of the method: as §1
Murine hepatitis virus [16] = assay: Antiviral activity against murine hepatitis virus-A59 infected in BALB/c mouse assessed as remission of hemorrhage in liver at 200 mg/kg, po administered once daily one hour post infection and measured after 3 days by H&E staining based analysis; format: functional, organism-based; conditions: time 3.0 day; summary of the method: as §2
[17] = Stability in human plasma assessed as half-life; format: ADME, cell-free
Murine hepatitis virus [18] = assay: Antiviral activity against murine hepatitis virus-A59 infected in BALB/c mouse assessed as inhibition of viral titer in liver at 10 to 200 mg/kg, po administered once daily one hour post infection and measured after 3 days by qRT-PCR analysis; format: functional, organism-based; conditions: dose 10-200 mg/kg, time 3.0 day; summary of the method: as §3
[19] = Toxicity in BALB/c mouse infected with murine hepatitis virus-A59 assessed as effect on survival at 50 to 200 mg/kg, po administered once daily one hour post infection and measured after 23 days; conditions: in vivo, 552 h
[20] = Solubility of the compound; format: physicochemical
[21] = Drug distribution in BALB/c mouse liver assessed as hydrolyzed ibuprofen metabolite at 200 mg/kg, po administered as single dose and measured after 1 hrs by LC-MS/MS analysis; format: ADME, organism-based; conditions: in vivo
Murine hepatitis virus [22] = assay: Antiviral activity against murine hepatitis virus-A59 infected in BALB/c mouse assessed as reduction in IFN-gamma production in liver at 10 to 100 mg/kg, po administered once daily one hour post infection and measured after 3 days by ELISA analysis; format: functional, organism-based; conditions: dose 10-100 mg/kg, time 3.0 day; summary of the method: as §1

SMILES: CC(C)Cc1ccc(C(C)C(=O)OC[C@H]2O[C@@](C#N)(c3ccc4c(N)ncnn34)[C@H](O)[C@@H]2O)cc1 (some centres not stated)
- Activity (Murine hepatitis virus [1]): Active
- Drug uptake [2]: Active
- survival at 10 mg/kg (Murine hepatitis virus [3]): 100%
- Drug uptake [4]: Active
- Drug uptake [5]: Active
- Activity (Murine hepatitis virus [6]): Active
- Activity (Murine hepatitis virus [7]): Active
- Activity (Murine hepatitis virus [8]): Active
- Drug uptake [9]: Active
- Activity (Murine hepatitis virus [10]): Active
- Activity (Murine hepatitis virus [11]): Active
- Activity (Murine hepatitis virus [12]): Active
- Activity (Murine hepatitis virus [13]): Active
- Drug metabolism [14]: Metabolite_Detected
- Activity (Murine hepatitis virus [15]): Active
- Activity (Murine hepatitis virus [16]): Active
- t1/2 [17]: 4.4173 h
- Activity (Murine hepatitis virus [18]): Active
- Activity [19]: Toxic
- solubility [20]: 49.9 µM (≈ 23.9 µg/mL)
- Drug uptake [21]: Active
- Activity (Murine hepatitis virus [22]): Active
